# S1P1 ag pot = S1P1 (human) agonism or agonism potentiation. S1P1 CRE-bla cells, forskolin, beta-lactamase FRET, potentiator mode; S1P1 agonist co-added at EC20, 2 nM; 100% = saturating reference agonist, 0% = basal. activation, % at 9.5 µM. actives 0.57% (n = 56,000);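 active means activation above a cutoff set at the mean activation of all tested compounds plus 3 SD, cut at about 54% in these data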;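 further: forskolin at 4 µM as EC80 and the EC20 agonist is SEW2871; 100% = SEW2871 at its EC100 plus forskolin at EC80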
# HTR1E agonist = agonists of human 5-HT1E serotonin receptor; P28566; CHO 5-HT1E Ga15 NFAT-bla reporter, FRET; 0% DMSO wells, 100% control agonist wells; activation, % at 6 µM; actives 0.69% (n = 65,000); AID 574;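 active means activation above a set limit, the screen-wide mean activation plus 3 SD, cut at about 8.5% in these data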;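 further: 100% = positive control agonist at 1 µM giving full maximal response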
# 5HT1a ag = activates the human 5-HT1a serotonin receptor; CHO 5-HT1a Ga15 NFAT-bla reporter, FRET ratio; 0% basal, 100% maximal reference agonist; activation, % at 10 µM; actives 0.56% (n = 65,000);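 active means activation above the screen-wide mean activation plus 3 SD, cut at about 19% in these data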;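 further: 0% = DMSO wells and 100% = 5-CT at EC100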
# Target sequence (P08908 whole entry, looked up): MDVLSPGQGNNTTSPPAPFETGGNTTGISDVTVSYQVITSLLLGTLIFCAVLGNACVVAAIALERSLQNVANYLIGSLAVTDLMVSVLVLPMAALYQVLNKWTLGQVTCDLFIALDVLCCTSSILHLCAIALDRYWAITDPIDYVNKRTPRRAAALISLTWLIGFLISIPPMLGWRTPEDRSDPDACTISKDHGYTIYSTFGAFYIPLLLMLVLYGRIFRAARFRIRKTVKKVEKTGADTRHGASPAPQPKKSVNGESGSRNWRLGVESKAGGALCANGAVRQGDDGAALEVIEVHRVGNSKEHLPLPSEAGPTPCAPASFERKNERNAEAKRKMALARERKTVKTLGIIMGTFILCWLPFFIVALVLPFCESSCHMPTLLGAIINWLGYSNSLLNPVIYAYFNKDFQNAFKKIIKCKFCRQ
# S1P3 ag = agonists of human S1P3 receptor. activation, % at 4.5 µM. AID 373. S1P3 NFAT-BLA reporter cells, agonism, FRET ratio; relative to 1 µM S1P, basal subtracted. actives 0.1% (n = 60,000);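 active means activation above the screen-wide mean plus 3 SD, cut at about 4.5% in these data, passing the limit was not always enough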
#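 Benchmarks: high control 1 µM S1P / System: stable CHO line with human S1P3, Gα16, NFAT-BLA reporter / Dosing: single compound concentration, 4.5 µM final / Timing: 4 h compound at 37 °C, 2 h substrate at RT / Measured by: FRET β-lactamase substrate fluorescence, excitation 405 nm, 460/535 nm emission ratio, background-subtracted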
# 5-HT1A blocker = antagonists of human 5-HT1a serotonin receptor. P08908. CHO 5-HT1a Ga15 NFAT-bla reporter, antagonist mode. inhibition, % at 10 µM. actives 0.68% (n = 62,000);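 active means inhibition above the mean of all tested compounds plus 3 SD, cut at about 43% in these data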;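 further: receptor stimulated by 5-CT agonist at 100 nM near EC80; beta-lactamase reporter measured by ratiometric fluorescence of a cleavable substrate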
# HTR1E antagonist = blocks the human 5-HT1E serotonin receptor; P28566; CHO 5-HT1E Ga15 NFAT-bla reporter, FRET, antagonist; inhibition, % at 6 µM; actives 0.99% (n = 65,000); AID 571;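 active means inhibition above a set limit, the mean inhibition across every tested compound plus 3 SD, cut at about 29% in these data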;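 further: signal is the 460 over 535 nm emission ratio of beta-lactamase substrate; 0% = agonist plus DMSO wells and 100% = wells without agonist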
# The depositor's hits bear a star; . = no result given. An excerpt weighted towards active compounds, which were near 3% of everything screened.
SMILES,S1P1 ag pot,HTR1E agonist,5HT1a ag,S1P3 ag,5-HT1A blocker,HTR1E antagonist
c1ccc(CCCNc2ncnc3nc[nH]c23)cc1,3.2,0.4,-3.5,-0.8,-3.4,-2.8
COc1cccc(C2/C(=C(/O)c3cnn(-c4ccccc4)c3C)C(=O)C(=O)N2CCN(C)C)c1 (configuration not stated),5.1,-0.2,-1.9,-3.9,.,2.4
CC1(C2(O)CC(c3ccccc3)ON2)CCCCC1 (configuration not stated),-6.8,-0.8,3.2,-3.6,.,36.7*
Cc1ccc(-n2ncc3c(N4CCN(c5ccccc5)CC4)ncnc32)c(C)c1,-6.8,0.9,1.2,-5.4,.,51.4*
CCC(C)(C)n1nnnc1C(c1ccccn1)N1CCOCC1 (configuration not stated),-8.6,-0.7,-2.2,-0.3,1.9,-2.2
CN1CCN(c2nc(-c3cccnc3)nc3ccccc23)CC1,-50.9,41.9*,1.3,-0.7,10.2,-3.4
CC(=O)C1=C(O)C(=O)N(CCN2CCOCC2)C1c1ccccc1 (configuration not stated),3.9,9.3*,-2.5,-0.5,11.7,16.5
C=CCOC(=O)c1[nH]c2c(c1C)C(=O)CC(c1ccco1)C2 (configuration not stated),2.1,0.4,-3.1,-0.9,51.2*,76.1*
Cc1nc2c(sc3nc4c(cc32)COC(C)(C)C4)c(=O)n1CC(=O)NCc1ccco1,.,-0.5,-3.1,.,16.7,30.6*
COc1ccc(CNC(=O)CCc2nc(-c3ccccc3F)no2)c(OC)c1,-17.1,-1.3,-1.9,-1.3,3.4,3.5
Cc1nc(N2CCN(c3ccccc3)CC2)c2c3c(sc2n1)CCC3,-24.1,2.1,1.1,0.0,9.1,-15.7
COc1ccc(-c2csc(N(CC3CCCO3)C(=O)c3ccco3)n2)cc1 (configuration not stated),14.1,-0.1,-3.4,-1.2,21.7,3.0
O=C(O)C(CC(=O)N1CCOCC1)NCc1ccccc1 (configuration not stated),-4.8,-0.5,-1.3,-1.3,2.9,-6.5
COc1cc(C(=O)Nc2nc3ccccc3[nH]2)cc(OC)c1OC,-28.9,-0.1,-0.9,-0.6,-5.0,10.1
CSc1nc(N2CCOCC2)c2c3c(sc2n1)CCC3,17.1,-1.5,1.0,-0.2,-4.4,28.9*
O=c1c2ccccc2nc(SCc2cn3ccsc3n2)n1-c1ccccc1,-40.0,0.5,1.0,-0.2,-1.2,37.6*
Cc1cnc(C)c(N2CCC(C(=O)NC(C)c3cccs3)CC2)n1 (configuration not stated),15.6,0.2,-3.8,-0.6,3.1,2.4
COc1ccc(-c2nc(NC(=O)C3CCN(c4nc5ccccc5o4)CC3)sc2C)cc1,46.8,0.6,-2.4,-1.0,17.7,-15.3
COc1ccc(CCn2c(C)cc(C(=O)CSc3nnnn3C)c2C)cc1,6.8,-0.7,2.5,14.2*,1.3,5.5
CSc1oc(-c2ccccc2)nc1S(=O)(=O)c1ccc(C)cc1,-27.2,-1.7,-1.0,-1.8,19.7,6.4
O=S(=O)(c1cccs1)N1CCN(CC(O)COc2cc(Cl)ccc2Cl)CC1 (configuration not stated),66.0*,0.1,-0.9,-1.1,-4.0,7.6
COc1cccc(-c2nn(C)c3sc(C(=O)Nc4ccc5c(c4)OCCO5)cc23)c1,21.5,0.9,-1.0,0.8,-3.8,-13.2
COc1ccc2[nH]c3ccccc3c2c1,7.5,-0.4,-3.1,-0.4,-0.9,-13.6
CCOC(=O)N1CCC(NC(=O)c2cc3c(-c4ccccc4F)nn(C)c3s2)CC1,-15.8,1.1,0.6,-0.7,6.6,-0.1
CCN(CC)c1ccc2cc(C(=O)Nc3cccnc3N3CCOCC3)c(=O)oc2c1,.,0.1,2.2,.,2.4,-0.4
SMILES,S1P1 ag pot,HTR1E agonist,5HT1a ag,S1P3 ag,5-HT1A blocker,HTR1E antagonist
CC(=O)NCCOc1nc(N(C)C)nc(N2CCOCC2)n1,1.1,-0.5,25.8*,-0.1,-5.5,2.0
COc1ccccc1N1CSC2=C(C#N)C(c3ccc(SC)cc3)CC(=O)N2C1 (configuration not stated),-5.4,0.1,-0.3,0.0,0.7,-11.9
CCOC(=O)C1=C(C)N=C(/N=C/N(C)C)SC1c1ccccc1 (configuration not stated),-11.0,-0.3,-3.7,-0.2,13.4,-0.1
CC(C)C(=O)NC(c1ccco1)c1ccc2cccnc2c1O (configuration not stated),3.7,-1.4,-1.0,-2.1,39.3,30.1*
CCn1c(N2CCN(CC(=O)c3ccc(OC)cc3)CC2)nc2ccccc21,5.2,17.8*,3.9,0.4,-8.8,-6.1
Fc1ccc(Cn2nnnc2CN2CCN(C3CCCC3)CC2)cc1,-15.5,-0.6,-1.5,0.2,4.3,-6.9
CC(CN1CCCCC1)OC(=O)c1cc2ccccc2o1 (configuration not stated),-30.6,1.6,45.7*,0.2,-9.7,-0.4
Cc1sc2ncn(CC(=O)OC(C)C(=O)NC(C)(C)C)c(=O)c2c1C (configuration not stated),.,0.3,97.6*,.,-5.0,-0.9
O=C(NCCc1ccc(Cl)cc1)c1ncn[nH]1,-10.8,10.3*,-1.4,-0.1,-4.0,6.2
CCc1cc(-c2[nH]ncc2-c2ccc3c(c2)OCO3)c(O)cc1O,69.2*,-0.4,-4.0,-1.0,33.0,15.3
Cc1ccc(C)c(-n2nnnc2Sc2nnnn2-c2ccccc2)c1,55.8,-0.9,-0.6,-1.0,45.8*,24.9
O=S(=O)(c1ccccc1)N1CCN(Cc2cccc(Cl)c2)CC1,-13.9,-0.2,-2.2,-0.1,-15.1,-3.9
Cc1ccc(S(=O)(=O)N(C)Cc2ccc(-c3nnco3)cc2)cc1,22.2,-0.2,-0.7,0.4,16.5,0.8
Cc1ccc(S(=O)(=O)NC(CN2CCOCC2)=NCCNS(=O)(=O)c2ccccc2)cc1,-0.6,-1.1,-1.1,-0.1,4.0,-6.9
COc1ccc(C(OC(=O)c2ccco2)C(=O)NC2CCCCC2)cc1OC (configuration not stated),-5.5,0.0,-1.8,-0.2,2.0,-3.4
COc1ccc(CNC(=O)C2COc3ccccc3O2)c(OC)c1 (configuration not stated),-5.1,-1.0,-4.0,-0.2,0.1,2.9
CCN(CC)CCCCOc1ccccc1OC,-17.2,10.3*,0.3,-0.7,-12.9,-5.6
CC1CCCC(C)N1c1nnc(N)s1 (configuration not stated),9.8,-0.6,2.2,-1.9,-3.5,1.5
CCCSc1ccc2nc(NC(=O)OC)[nH]c2c1,-3.2,-0.7,-5.1,-4.8,.,41.5*
O=C(NCCN1CCN(c2ccccc2F)CC1)C1CCCN(S(=O)(=O)c2cnc[nH]2)C1 (configuration not stated),7.7,0.5,2.3,-0.6,25.3,23.8
Cc1cc(=O)oc2cc(OCC(O)CN3CCc4ccccc4C3)ccc12 (configuration not stated),4.5,0.7,3.4,1.0,8.3,-12.5
Cc1ccc(OCCn2c(C)c(/C=N/n3cnnc3)c3ccccc32)cc1,-3.9,0.2,0.9,-0.1,1.3,44.3*

# Screens as filed in PubChem.
